For experiment [1], the target named is T1, Alpha-1A adrenergic receptor (Oryctolagus cuniculus) (UniProt O02824).
T1 sequence (whole entry): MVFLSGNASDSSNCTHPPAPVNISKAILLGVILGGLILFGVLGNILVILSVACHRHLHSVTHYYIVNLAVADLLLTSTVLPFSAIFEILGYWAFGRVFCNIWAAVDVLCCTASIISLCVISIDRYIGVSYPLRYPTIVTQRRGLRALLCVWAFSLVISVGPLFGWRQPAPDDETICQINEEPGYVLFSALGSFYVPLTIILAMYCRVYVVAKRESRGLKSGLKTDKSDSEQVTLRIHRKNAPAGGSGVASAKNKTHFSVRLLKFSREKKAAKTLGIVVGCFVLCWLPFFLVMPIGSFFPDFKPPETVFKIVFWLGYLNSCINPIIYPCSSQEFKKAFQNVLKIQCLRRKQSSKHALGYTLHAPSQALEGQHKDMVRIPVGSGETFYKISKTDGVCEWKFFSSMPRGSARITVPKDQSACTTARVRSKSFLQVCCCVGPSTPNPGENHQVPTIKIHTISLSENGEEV
The experiment in a line: Binding affinity to rabbit aorta adrenergic alpha1A receptor assessed as inhibition of phenylephrine-induced constriction after 30 mins. The procedure, abridged:
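Rabbit aortic rings (3–4 mm) held in organ bath under 20 mN resting tension, equilibrated 30 min. Cumulative phenylephrine curves (5 × 10⁻⁹–5 × 10⁻⁴ M) run without or with 30 μM antagonist after 30 min preincubation. EC50 from non-linear sigmoidal fit per experiment; concentration ratio r gives KB via Schild equation r − 1 = [B]/KB. Mean ± S.E.M of 4–6 experiments.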

The test system of another experiment is Oryctolagus cuniculus. Briefly: Hypotensive activity in New Zealand albino rabbit adrenergic alpha1 receptor assessed as inhibition of phenylephrine-induced rabbit systemic vascular resistance at 100 ug/kg, iv administered as bolus dose. In kind it is functional, organism-based. The procedure, abridged: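 Anaesthetised New Zealand albino rabbits of either sex (3.0 kg), given pentobarbital 40 mg/kg i.v. plus a 5 mg/kg top-up, tracheotomised, ventilated with room air and paralysed with pancuronium 1 mg/kg i.v. After 15–30 min stabilisation, phenylephrine dose-response curves (0.1–100 μg/kg, i.v.) were run with or without test compound given i.v. (0.1–100 μg/kg). Recording was continuous over 30 min. Systemic vascular resistance = MAP/cardiac output × 80 (dyn s/cm⁵).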

For experiment [2], the target named is T2, Alpha-1B adrenergic receptor (Rattus norvegicus, UniProt P15823).
T2 sequence (P15823 whole entry): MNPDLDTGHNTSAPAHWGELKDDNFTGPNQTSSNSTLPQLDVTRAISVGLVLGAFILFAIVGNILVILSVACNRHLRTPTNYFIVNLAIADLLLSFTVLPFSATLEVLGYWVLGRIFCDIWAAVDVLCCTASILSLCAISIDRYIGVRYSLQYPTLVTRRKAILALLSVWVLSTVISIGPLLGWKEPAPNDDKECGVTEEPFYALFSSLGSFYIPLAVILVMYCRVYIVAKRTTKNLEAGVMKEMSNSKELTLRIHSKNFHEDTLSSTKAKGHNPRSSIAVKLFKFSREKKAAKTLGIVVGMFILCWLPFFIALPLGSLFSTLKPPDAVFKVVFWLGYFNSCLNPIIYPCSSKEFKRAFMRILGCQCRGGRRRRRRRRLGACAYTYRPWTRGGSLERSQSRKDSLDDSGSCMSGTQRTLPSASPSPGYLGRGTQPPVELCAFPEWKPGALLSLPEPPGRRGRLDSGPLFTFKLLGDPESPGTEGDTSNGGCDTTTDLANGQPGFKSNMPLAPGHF
The experiment in a line: Displacement of [3H]prazosin from rat liver adrenergic alpha1B receptor after 45 mins by liquid scintillation counter. For orientation: In a radioligand displacement assay an active substance lowers the binding of a labelled ligand.

The species named for a further experiment is Rattus norvegicus. The experiment in a line: Selectivity ratio of Ki for rat liver adrenergic alpha1B receptor to Ki for rat salivary gland adrenergic alpha 1A. The procedure, abridged:
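[3H]-prazosin competition binding on rat liver membranes (α1B) and rat salivary gland membranes (α1A), about 150 µg protein, 45 min at 25 °C in 50 mM TRIS-HCl with 1 mM EDTA, pH 7.4. Radioligand was 0.1 nM (liver) or 0.06 nM (salivary). […] Filtration, then scintillation counting. Ki from IC50 by Cheng–Prusoff; ratio of the two Ki values.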

Experiment [3] concerns the target T1, Alpha-1A adrenergic receptor (Oryctolagus cuniculus). The experiment in a line: Ratio of BMY7378 KB to compound KB for rabbit aorta adrenergic alpha1A receptor assessed as inhibition of phenylephrine-induced constriction after 30 mins.
Experiment [4] addresses T3, Alpha-1D adrenergic receptor (Rattus norvegicus, UniProt P23944).
T3 sequence (P23944 whole entry): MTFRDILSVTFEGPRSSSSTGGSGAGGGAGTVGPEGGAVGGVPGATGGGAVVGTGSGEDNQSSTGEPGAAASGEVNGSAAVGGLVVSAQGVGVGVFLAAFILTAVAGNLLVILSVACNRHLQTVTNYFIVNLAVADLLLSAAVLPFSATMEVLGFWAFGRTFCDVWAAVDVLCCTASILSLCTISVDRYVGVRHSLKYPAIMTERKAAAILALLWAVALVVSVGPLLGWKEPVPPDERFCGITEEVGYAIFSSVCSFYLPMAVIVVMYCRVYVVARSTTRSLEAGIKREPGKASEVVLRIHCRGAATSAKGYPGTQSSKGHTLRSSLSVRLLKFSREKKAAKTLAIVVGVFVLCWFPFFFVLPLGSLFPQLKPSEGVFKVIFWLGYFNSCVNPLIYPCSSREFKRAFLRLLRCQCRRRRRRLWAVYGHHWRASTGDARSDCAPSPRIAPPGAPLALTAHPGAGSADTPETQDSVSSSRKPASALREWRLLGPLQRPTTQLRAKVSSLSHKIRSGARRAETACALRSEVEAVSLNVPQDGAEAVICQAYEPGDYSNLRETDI
Briefly: Antagonist activity at adrenergic alpha 1D receptor in rat thoracic aorta assessed as inhibition of noradrenaline-induced contraction after 1 hr. In kind it is functional, tissue-based. As to conditions: read-out: pA2 (converted).

Experiment [5] has as its target T4, Alpha-1D adrenergic receptor (Rattus norvegicus) (UniProt P23944).
T4 sequence (whole entry): T3 sequence (P23944 whole entry)
As to conditions: Thoracic aorta.

The target in experiment [6] is T5, Alpha-1A adrenergic receptor (Rattus norvegicus, UniProt P43140).
T5 sequence (P43140 whole entry): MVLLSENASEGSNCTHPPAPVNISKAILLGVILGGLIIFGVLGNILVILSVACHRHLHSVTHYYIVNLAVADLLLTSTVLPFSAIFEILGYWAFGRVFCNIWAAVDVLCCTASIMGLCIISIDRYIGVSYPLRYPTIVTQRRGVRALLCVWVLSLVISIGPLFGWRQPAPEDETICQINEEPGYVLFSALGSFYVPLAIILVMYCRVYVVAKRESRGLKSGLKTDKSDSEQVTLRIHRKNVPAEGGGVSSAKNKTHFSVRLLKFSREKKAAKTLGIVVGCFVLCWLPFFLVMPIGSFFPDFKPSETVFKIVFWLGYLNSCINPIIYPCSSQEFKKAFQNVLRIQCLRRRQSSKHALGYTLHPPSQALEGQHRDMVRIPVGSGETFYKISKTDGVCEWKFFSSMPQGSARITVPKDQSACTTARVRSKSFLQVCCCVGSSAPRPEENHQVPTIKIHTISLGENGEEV
Briefly: Displacement of [3H]prazosin from rat salivary gland adrenergic alpha 1A receptor after 45 mins by liquid scintillation counter.

Here are results for 18 compounds from ChEMBL document CHEMBL2150896, “Discovery of LASSBio-772, a 1,3-benzodioxole N-phenylpiperazine derivative with potent alpha 1A/D-adrenergic receptor blocking properties” (Eur J Med Chem, 2011).

Activity calls are given as the source filed them. No cut-off for these calls is given here.

Consider `c1ccc(CCCN2CCN(c3ccccc3)CC2)cc1`, for which, in experiment [1], the Kb came to 9380 nM.

Take `c1ccc(N2CCN(CCCOc3ccc4c(c3)OCO4)CC2)cc1`: the Kb in experiment [1] is 27500 nM.

As to `c1ccc(N2CCN(Cc3ccc4c(c3)OCO4)CC2)cc1`, the Kb in experiment [1] was determined as 25000 nM.

`COc1cc2nc(N3CCN(C(=O)c4ccco4)CC3)nc(N)c2cc1OC`: in the experiment on Oryctolagus cuniculus, the inhibition entry was “Active”.

Turning to `c1ccc(N2CCN(CCOc3ccc4c(c3)OCO4)CC2)cc1`, in experiment [1], the Kb is 10300 nM.

For orientation: IC50 means the point on the concentration scale where inhibition reaches its midpoint. Lower therefore signals greater potency in that assay. For orientation: Ki means a dissociation constant, usually derived from enzyme kinetics or from competition with a known ligand. A higher Ki goes with lower affinity. Broadly, the pKb is −log10 of the Kb, conventionally taken in molar units. Read a high pKb as a low Kb. Turning to `COc1ccccc1N1CCN(CCc2ccc3c(c2)OCO3)CC1`, the inhibition result with Oryctolagus cuniculus is “Active”. In addition, the half-inhibitory concentration (IC50) was 6.03 nM in experiment [2] and 0.269 nM in experiment [6]. Also, the Ki in experiment [2] worked out at 5.55 nM. The Kb in experiment [1] is 18 nM; in experiment [4], 0.0251 nM. Moreover, in the experiment listed under Rattus norvegicus, the Ratio Ki worked out at 40. Further, the Ratio in experiment [3] stood at 80. In experiment [5], the negative-log Kb (pKb) turned out to be 10.3.

On to `c1ccc(N2CCN(CCCc3ccc4c(c3)OCO4)CC2)cc1`, for which, in experiment [1], the Kb is 3800 nM.

For `Clc1ccc(N2CCN(CCc3ccc4c(c3)OCO4)CC2)cc1`, in experiment [1], the Kb is 1240 nM.

Take `COc1ccc(N2CCN(CCc3ccc4c(c3)OCO4)CC2)cc1`: the Kb in experiment [1] was found to be 870 nM.

Consider `c1ccc(CCCCN2CCN(c3ccccc3)CC2)cc1`, for which the Kb in experiment [1] came to 1420 nM.

For the compound `COc1ccccc1N1CCN(CCN2C(=O)CC3(CCCC3)CC2=O)CC1`, in experiment [1], the Kb stood at 1450 nM.

Take `c1ccc(OCCN2CCN(c3ccccc3)CC2)cc1`: the Kb in experiment [1] is 7320 nM.

As for `c1ccc(N2CCN(CCCCc3ccc4c(c3)OCO4)CC2)cc1`, the Kb in experiment [1] worked out at 9380 nM.

Consider `c1ccc(CCN2CCN(c3ccccc3)CC2)cc1`, for which the Kb in experiment [1] turned out to be 1460 nM.

Regarding `COc1ccccc1N1CCN(CCCc2ccc3c(c2)OCO3)CC1`, the Kb in experiment [1] is 130 nM.

Take `c1ccc(N2CCN(CCc3ccc4c(c3)OCO4)CC2)cc1`: the Kb in experiment [1] came to 270 nM.

As for `c1ccc(CN2CCN(c3ccccc3)CC2)cc1`, in experiment [1], the Kb came out at 25000 nM.

In the case of `Fc1ccc(N2CCN(CCc3ccc4c(c3)OCO4)CC2)cc1`, in experiment [1], the Kb came to 410 nM.
